The source of these data is ChEMBL document CHEMBL4270660, “Design, synthesis, and systematic evaluation of 4-arylpiperazine- and 4-benzylpiperidine napthyl ethers as inhibitors of monoamine neurotransmitters reuptake” (Bioorg Med Chem, 2018).

Active and inactive are the calls of the source. The rule behind the calls is not given here. A value given as a limit tells only on which side of the number the result lay.

As a reminder, the inhibition is the drop in the measured response relative to a control, in per cent. Usually IC50 stands for the concentration that inhibits the measured activity by half. Read a high IC50 as a need for much substance.

Assay [1] has as its target T1, Sodium-dependent noradrenaline transporter (Homo sapiens, UniProt P23975). Nature of the assay: Inhibition of [3H]norepinephrine uptake at human NET expressed in HEK293 cells at 10 uM after 15 to 20 mins by microbeta scintillation counting method. Type of assay: cell-based. Summed up: (§1)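 HEK-293 cells transfected with the human transporter (DAT or NET) were given the radiolabeled substrate, [³H]-DA for DAT or [³H]-NE for NET, at 20 nM in the assay. Uptake was measured by liquid scintillation counting. Reference inhibitors were venlafaxine HCl, bupropion and GBR12909. Single-concentration lines are percent reuptake inhibition at the stated concentration.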

Assay [2] concerns the target T2, Sodium-dependent serotonin transporter (Homo sapiens, UniProt P31645). The note with it: HEK293, at 1 µM.
Target sequence in this assay (P31645 whole entry, looked up): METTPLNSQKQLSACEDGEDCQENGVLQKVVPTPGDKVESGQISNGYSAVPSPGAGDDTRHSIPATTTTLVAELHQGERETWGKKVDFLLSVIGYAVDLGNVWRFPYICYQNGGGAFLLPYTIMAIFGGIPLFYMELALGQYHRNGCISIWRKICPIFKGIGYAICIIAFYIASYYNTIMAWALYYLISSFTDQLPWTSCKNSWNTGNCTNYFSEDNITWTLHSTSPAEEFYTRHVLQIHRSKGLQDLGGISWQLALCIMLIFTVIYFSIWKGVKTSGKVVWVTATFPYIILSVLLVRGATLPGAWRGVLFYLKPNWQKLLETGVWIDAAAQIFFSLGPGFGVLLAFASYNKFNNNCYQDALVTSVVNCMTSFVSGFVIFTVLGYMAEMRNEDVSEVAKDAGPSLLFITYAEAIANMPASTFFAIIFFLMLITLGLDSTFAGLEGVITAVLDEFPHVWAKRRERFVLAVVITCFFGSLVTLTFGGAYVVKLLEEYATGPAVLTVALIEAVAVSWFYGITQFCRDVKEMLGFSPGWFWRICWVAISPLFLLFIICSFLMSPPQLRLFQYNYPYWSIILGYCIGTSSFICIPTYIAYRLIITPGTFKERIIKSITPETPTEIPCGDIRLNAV
For assay [3], the target named is T1, Sodium-dependent noradrenaline transporter. Nature of the assay: Inhibition of [3H]norepinephrine uptake at human NET expressed in HEK293 cells after 15 to 20 mins by microbeta scintillation counting method. Type of assay: cell-based. Summed up: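 HEK-293 cells transfected with the human transporter (DAT or NET) were given the radiolabeled substrate, [³H]-DA for DAT or [³H]-NE for NET, at 20 nM in the assay. Uptake was measured by liquid scintillation counting. Single-concentration lines are percent reuptake inhibition at the stated concentration.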

For assay [4], the target named is T2, Sodium-dependent serotonin transporter. Nature of the assay: Inhibition of [3H]serotonin uptake at human SERT expressed in HEK293 cells after 15 to 20 mins by microbeta scintillation counting method. Type of assay: cell-based.
Target sequence in this assay (P31645 whole entry): as the sequence (P31645 whole entry, looked up) above
Assay [5] has as its target T3, Sodium-dependent dopamine transporter (Homo sapiens, UniProt Q01959). Nature of the assay: Inhibition of [3H]dopamine uptake at human DAT expressed in HEK293 cells at 1 uM after 15 to 20 mins by microbeta scintillation counting method. Format: cell-based. In a few lines: as §1
Assay [6] addresses T3, Sodium-dependent dopamine transporter. Description: Inhibition of [3H]dopamine uptake at human DAT expressed in HEK293 cells after 15 to 20 mins by microbeta scintillation counting method. Type of assay: cell-based. Summed up:
as §1

In assay [7] the target is T1, Sodium-dependent noradrenaline transporter. The note with it: HEK293, 1 uM.
The target in assay [8] is T2, Sodium-dependent serotonin transporter. Nature of the assay: Inhibition of [3H]serotonin uptake at SERT (unknown origin). Summed up: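 Human serotonin transporter (hSERT) expressed by transfection in HEK-293 cells. [³H]-5-HT at 20 nM, with uptake radioactivity counted by liquid scintillation. Percent reuptake inhibition measured at 1 µM and 10 µM, plus IC50 determination.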
Target sequence in this assay (P31645 whole entry): as the sequence (P31645 whole entry, looked up) above

The target of assay [9] is T3, Sodium-dependent dopamine transporter. Description: Inhibition of [3H]dopamine uptake at DAT (unknown origin). In a few lines:
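HEK-293 cells transfected with human dopamine transporter (hDAT). Uptake of [³H]-DA at 20 nM, measured by liquid scintillation counting. Test compounds screened as % reuptake inhibition at 1 µM and 10 µM, and IC50 values determined.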

The target of assay [10] is T1, Sodium-dependent noradrenaline transporter. Nature of the assay: Inhibition of [3H]norepinephrine uptake at NET (unknown origin). Summed up:
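HEK-293 cells transfected with human norepinephrine transporter (hNET). [³H]-NE at 20 nM as substrate, with uptake read by liquid scintillation counting. Reuptake inhibition recorded at 1 µM and 10 µM test compound, and IC50 derived.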

T1 sequence (P23975 whole entry): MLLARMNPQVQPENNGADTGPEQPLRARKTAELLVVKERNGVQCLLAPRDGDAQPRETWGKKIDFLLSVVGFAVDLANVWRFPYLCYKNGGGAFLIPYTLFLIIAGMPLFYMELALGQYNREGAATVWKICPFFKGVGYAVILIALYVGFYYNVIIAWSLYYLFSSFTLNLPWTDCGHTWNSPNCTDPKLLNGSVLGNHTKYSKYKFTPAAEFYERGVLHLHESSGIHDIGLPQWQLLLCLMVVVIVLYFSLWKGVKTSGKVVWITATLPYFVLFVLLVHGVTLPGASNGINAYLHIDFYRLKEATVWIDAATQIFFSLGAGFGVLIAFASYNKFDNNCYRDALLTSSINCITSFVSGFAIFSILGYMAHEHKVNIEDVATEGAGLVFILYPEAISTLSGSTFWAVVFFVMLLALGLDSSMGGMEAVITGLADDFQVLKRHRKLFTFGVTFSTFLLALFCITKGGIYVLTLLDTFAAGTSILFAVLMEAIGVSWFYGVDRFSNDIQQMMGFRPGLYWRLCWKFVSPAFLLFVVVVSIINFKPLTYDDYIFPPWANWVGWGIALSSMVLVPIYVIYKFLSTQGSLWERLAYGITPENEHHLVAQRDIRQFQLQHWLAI
T3 sequence (Q01959 whole entry): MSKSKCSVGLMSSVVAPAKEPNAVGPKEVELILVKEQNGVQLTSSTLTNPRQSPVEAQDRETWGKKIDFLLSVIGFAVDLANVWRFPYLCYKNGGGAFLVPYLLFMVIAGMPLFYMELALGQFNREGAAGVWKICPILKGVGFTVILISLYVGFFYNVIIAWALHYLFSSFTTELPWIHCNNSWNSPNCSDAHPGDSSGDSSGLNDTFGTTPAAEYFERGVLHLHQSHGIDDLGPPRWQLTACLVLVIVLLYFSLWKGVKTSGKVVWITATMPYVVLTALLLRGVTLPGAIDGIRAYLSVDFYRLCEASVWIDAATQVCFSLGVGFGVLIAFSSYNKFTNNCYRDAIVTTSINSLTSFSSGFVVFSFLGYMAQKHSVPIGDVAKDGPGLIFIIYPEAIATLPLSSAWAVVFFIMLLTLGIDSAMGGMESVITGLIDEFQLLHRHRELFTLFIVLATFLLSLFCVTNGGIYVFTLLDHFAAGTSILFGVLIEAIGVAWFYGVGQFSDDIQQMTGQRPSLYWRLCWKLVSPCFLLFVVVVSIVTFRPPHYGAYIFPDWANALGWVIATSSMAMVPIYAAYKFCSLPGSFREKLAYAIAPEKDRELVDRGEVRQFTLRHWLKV

`Fc1ccc(N2CCN(CCCOc3ccc4ccccc4c3)CC2)cc1`: the inhibition worked out at 23.3% in assay [1] and 45.4% in assay [2].
For `c1cnc(N2CCN(CCCOc3ccc4ccccc4c3)CC2)nc1` the same measures were 47.3% and 23.8%.
For `c1ccc(N2CCN(CCCCOc3ccc4ccccc4c3)CC2)nc1` the same measures were 59% and 45.3%.
For `c1cnc(N2CCN(CCCCOc3ccc4ccccc4c3)CC2)nc1` the same measures were 31% and 32%.
In the case of `COc1ccccc1N1CCN(CCCCOc2ccc3ccccc3c2)CC1`, the inhibition was 68% in assay [1] and 51.3% in assay [2]. Moreover, the IC50 in assay [3] came to 29700 nM; in assay [4], 5160 nM.
The matching figures for `Brc1ccc(N2CCN(CCCCOc3ccc4ccccc4c3)CC2)cc1`: 66.3%, 66.3%, 25900 nM and 10700 nM.
As to `Clc1cccc(N2CCN(CCCCOc3ccc4ccccc4c3)CC2)c1`, the inhibition in [1] was 63.7%; in assay [2], 27.5%.
`c1cnc(N2CCN(CCOc3ccc4ccccc4c3)CC2)nc1`: the inhibition entry in assay [5] is “inactive”. In assay [2], this compound registered an inhibition of 57%.
With `FC(F)(F)c1ccc(N2CCN(CCCCOc3ccc4ccccc4c3)CC2)cc1`, the inhibition in assay [1] turned out to be 68.3%; in [2], 59.2%. In addition, the values for the IC50 in assay [3] and in [4] were 20500 nM and 680 nM, respectively.
For `Cc1cccc(C)c1N1CCN(CCCOc2ccc3ccccc3c2)CC1`, the inhibition in [1] turned out to be 86.5%; in [2] it was 35.1%.
The matching figures for `c1ccc(N2CCN(CCCOc3ccc4ccccc4c3)CC2)cc1`: 79.6% and 27%.
`c1ccc(N2CCN(CCOc3ccc4ccccc4c3)CC2)cc1`: the results for the inhibition in assay [5], in assay [1] and in assay [2] were 9%, 28% and 7.2%, respectively.
The matching figures for `FC(F)(F)c1ccc(N2CCN(CCOc3ccc4ccccc4c3)CC2)cc1`: 31.3%, 23.1% and 8.2%.
Consider `CC(NC(C)(C)C)C(=O)c1cccc(Cl)c1` (stereo unspecified), for which the inhibition turned out to be 78.3% in assay [5] and 61.5% in assay [1].
Regarding `c1ccc(N2CCN(CCCOc3ccc4ccccc4c3)CC2)nc1`, the results for the inhibition in [1] and in assay [2] were 68.7% and 46.2%, respectively.
Take `Brc1ccc(N2CCN(CCCOc3ccc4ccccc4c3)CC2)cc1`: the inhibition in assay [1] is 80%; in assay [2], 54.9%. In addition, the IC50 is 2850 nM in assay [3] and 830 nM in assay [4].
The matching figures for `c1ccc(CC2CCN(CCCOc3ccc4ccccc4c3)CC2)cc1`: 92.2%, 51%, 2540 nM and 990 nM.
For `Clc1ccc(N2CCN(CCCOc3ccc4ccccc4c3)CC2)cc1`, the inhibition in [1] was determined as 25.7%; in assay [2], 28.4%.
As to `Fc1cccc(F)c1N1CCN(CCCn2nnnc2C(c2ccccc2)c2ccccc2)CC1`, the IC50 in assay [4] is greater than 10000 nM.
Consider `c1ccc(N2CCN(CCOc3ccc4ccccc4c3)CC2)nc1`, for which the inhibition result in [5] is “inactive”. The inhibition stood at 66% in assay [1] and 54% in [2]. The IC50 in assay [3] amounted to 23800 nM; in [4], 1080 nM.
Take `COc1ccccc1N1CCN(CCCOc2ccc3ccccc3c2)CC1`: the results for the inhibition in [1] and in [2] were 85.3% and 56.4%, respectively. The IC50 in assay [3] was 1200 nM; in assay [4], 1040 nM.
In assay [6], `O=C(NCCCN1CCN(c2cccc(Cl)c2Cl)CC1)c1ccc2ccccc2c1` yielded an IC50 greater than 10000 nM.
For `Clc1cccc(N2CCN(CCCOc3ccc4ccccc4c3)CC2)c1Cl`, the inhibition came out at 45% in [1] and 37.5% in [2].
`COc1ccc(C(CN(C)C)C2(O)CCCCC2)cc1` (stereo unspecified) yielded an inhibition in assay [7] of 52.6%.
In the case of `Clc1ccc(N2CCN(CCOc3ccc4ccccc4c3)CC2)c(Cl)c1`, the inhibition in assay [5] amounted to 48.5%; in [1], 47.3%; in assay [2], 61.4%.
For the compound `Clc1cccc(N2CCN(CCCCOc3ccc4ccccc4c3)CC2)c1Cl`, the inhibition in [1] amounted to 60.7%; in assay [2] it was 36.8%.
`Clc1ccc(N2CCN(CCCCOc3ccc4ccccc4c3)CC2)c(Cl)c1`: the inhibition was 67.7% in assay [1] and 51% in assay [2]. The IC50 in [3] amounted to 9740 nM; in assay [4], 4320 nM.
Consider `Clc1cccc(N2CCN(CCOc3ccc4ccccc4c3)CC2)c1`, for which the inhibition result in [5] is “inactive”. Moreover, the inhibition in assay [1] amounted to 83.1%; in assay [2], 85.3%. Further, the values for the IC50 in assay [3] and in [4] were 5830 nM and 1860 nM, respectively.
For the compound `COc1ccccc1N1CCN(CCOc2ccc3ccccc3c2)CC1`, the values for the inhibition in assay [5], in [1] and in assay [2] were 19%, 21% and 48.7%, respectively.
Consider `Cc1cccc(C)c1N1CCN(CCOc2ccc3ccccc3c2)CC1`, for which the inhibition was 19% in assay [5], 74.9% in [1] and 24.6% in assay [2].
On to `O=C(NCCCN1CCC(Cc2ccccc2)CC1)c1ccc2ccccc2c1`, for which the IC50 in assay [8] is 100 nM; in [9] it was greater than 10000 nM.
In the case of `Fc1ccc(N2CCN(CCCCOc3ccc4ccccc4c3)CC2)cc1`, the inhibition in assay [1] came to 74.3%; in assay [2], 71%. In addition, the IC50 in [3] worked out at 3710 nM; in assay [4], 3150 nM.
In the case of `c1ccc(C2CCN(CCCn3nnnc3C(c3ccccc3)c3ccccc3)CC2)cc1`, the half-maximal inhibitory concentration (IC50) in [8] is greater than 10000 nM; in [9], 90 nM; in [10], 510 nM.
Consider `Fc1ccc(N2CCN(CCOc3ccc4ccccc4c3)CC2)cc1`, for which the inhibition is 35.6% in assay [5], 80.8% in assay [1] and 60.5% in [2]. The IC50 in assay [3] is 5130 nM; in assay [4], 2800 nM.
For the compound `Clc1cccc(N2CCN(CCOc3ccc4ccccc4c3)CC2)c1Cl`, the inhibition result in assay [5] is “inactive”. Besides, the figures for the inhibition in assay [1] and in [2] were 20% and 26.7%, respectively.
For `c1ccc(CC2CCN(CCCCOc3ccc4ccccc4c3)CC2)cc1`, the inhibition is 80.7% in assay [1] and 31.9% in [2].
The matching figures for `Cc1cccc(C)c1N1CCN(CCCCOc2ccc3ccccc3c2)CC1`: 74.4% and 38.3%.
In the case of `Clc1ccc(N2CCN(CCOc3ccc4ccccc4c3)CC2)cc1`, the inhibition in [5] stood at 2%; in assay [1], 28%; in assay [2] it was 20.1%.
`Fc1ccc(C(OCCN2CCN(c3ccccn3)CC2)c2ccc(F)cc2)cc1` came in with an IC50 in assay [4] of 570 nM.
`Brc1ccc(N2CCN(CCOc3ccc4ccccc4c3)CC2)cc1`: the figures for the inhibition in assay [5], in assay [1] and in assay [2] were 19%, 52.8% and 9%, respectively.
`c1ccc(CC2CCN(CCOc3ccc4ccccc4c3)CC2)cc1`: the inhibition result in assay [5] was “inactive”. Moreover, in assay [2], the inhibition worked out at 12.1%.
With `c1ccc(N2CCN(CCCCOc3ccc4ccccc4c3)CC2)cc1`, the inhibition in [1] came out at 86.4%; in [2] it was 41.2%.
For `Clc1ccc(N2CCN(CCCCOc3ccc4ccccc4c3)CC2)cc1` the same measures were 69.3% and 49%.
